Assay results published in ChEMBL document CHEMBL4396879, “Conjugation of Short Peptides to Dibenzodiazepinone-Type Muscarinic Acetylcholine Receptor Ligands Determines M2R Selectivity” (J Med Chem, 2019).
pKi: −log10 of the molar value.

Legend:
[1] = biological target: T1, Muscarinic acetylcholine receptor M1 (Homo sapiens, UniProt P11229); assay: Displacement of [3H]-NMS from human muscarinic M1 receptor expressed in CHO-K9 cells after 3 hrs by microbeta2 scintillation counting method; assay type: cell-based
T1 sequence (P11229 whole entry): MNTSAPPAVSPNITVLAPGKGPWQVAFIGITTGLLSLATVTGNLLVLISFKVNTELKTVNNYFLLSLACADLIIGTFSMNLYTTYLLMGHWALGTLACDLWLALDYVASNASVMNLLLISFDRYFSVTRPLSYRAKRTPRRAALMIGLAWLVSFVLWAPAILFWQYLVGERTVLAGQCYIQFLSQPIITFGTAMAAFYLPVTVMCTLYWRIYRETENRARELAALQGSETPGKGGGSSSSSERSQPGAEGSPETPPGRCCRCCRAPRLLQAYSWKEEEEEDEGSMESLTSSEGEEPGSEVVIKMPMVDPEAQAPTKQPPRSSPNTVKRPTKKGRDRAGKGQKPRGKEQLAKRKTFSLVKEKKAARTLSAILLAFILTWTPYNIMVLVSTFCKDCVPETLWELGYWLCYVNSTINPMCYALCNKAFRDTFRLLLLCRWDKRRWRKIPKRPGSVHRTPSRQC
How it was run: (§1)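 [3H]NMS competition binding on intact CHO-hMxR cells in L15 medium with 1% BSA, 3 h at 22 ± 1 °C with gentle shaking. [3H]NMS was 0.2 nM (M1, M2, M3), 0.1 nM (M4) or 0.3 nM (M5). […] Cells were lysed in urea/acetic acid/Triton and counted by liquid scintillation. Ki from Cheng-Prusoff. Triplicates, ≥3 experiments.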

[2] = biological target: T2, Muscarinic acetylcholine receptor M2 (Homo sapiens, UniProt P08172); assay: Displacement of [3H]-NMS from human muscarinic M2 receptor expressed in CHO-K9 cells after 3 hrs by microbeta2 scintillation counting method; assay type: cell-based; how it was run: as §1
T2 sequence (P08172 whole entry): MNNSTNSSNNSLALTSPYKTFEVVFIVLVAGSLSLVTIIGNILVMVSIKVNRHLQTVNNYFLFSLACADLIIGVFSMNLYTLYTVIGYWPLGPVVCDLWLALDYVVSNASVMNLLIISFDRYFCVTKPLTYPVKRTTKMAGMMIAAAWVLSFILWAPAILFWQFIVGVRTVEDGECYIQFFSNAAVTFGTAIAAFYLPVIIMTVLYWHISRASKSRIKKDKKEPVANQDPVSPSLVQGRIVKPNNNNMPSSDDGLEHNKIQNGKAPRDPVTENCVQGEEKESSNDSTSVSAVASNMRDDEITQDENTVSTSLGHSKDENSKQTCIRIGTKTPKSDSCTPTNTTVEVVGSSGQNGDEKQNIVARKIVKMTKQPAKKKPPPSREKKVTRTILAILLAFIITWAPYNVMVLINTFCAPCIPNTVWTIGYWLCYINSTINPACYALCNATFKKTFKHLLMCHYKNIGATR

[3] = biological target: Muscarinic acetylcholine receptor M3 (Homo sapiens, UniProt P20309); assay: Displacement of [3H]-NMS from human muscarinic M3 receptor expressed in CHO-K9 cells after 3 hrs by microbeta2 scintillation counting method; assay type: cell-based; how it was run: as §1
Muscarinic acetylcholine receptor M3, sequence (P20309 whole entry): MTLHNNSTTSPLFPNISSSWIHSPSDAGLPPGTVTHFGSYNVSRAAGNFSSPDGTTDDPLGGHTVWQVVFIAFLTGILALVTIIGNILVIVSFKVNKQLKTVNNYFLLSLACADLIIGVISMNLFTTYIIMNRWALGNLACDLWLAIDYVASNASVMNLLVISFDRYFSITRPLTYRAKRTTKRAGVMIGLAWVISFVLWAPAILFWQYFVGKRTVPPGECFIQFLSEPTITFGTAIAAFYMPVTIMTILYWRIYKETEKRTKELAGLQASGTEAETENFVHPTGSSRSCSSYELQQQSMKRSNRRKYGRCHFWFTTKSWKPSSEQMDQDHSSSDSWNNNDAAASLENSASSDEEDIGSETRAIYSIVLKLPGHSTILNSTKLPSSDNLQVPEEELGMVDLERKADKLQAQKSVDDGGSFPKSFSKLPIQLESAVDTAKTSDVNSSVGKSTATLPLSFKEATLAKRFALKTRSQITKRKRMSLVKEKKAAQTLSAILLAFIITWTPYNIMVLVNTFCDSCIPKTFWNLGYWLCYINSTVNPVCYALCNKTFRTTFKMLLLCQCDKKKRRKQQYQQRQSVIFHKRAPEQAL

[4] = biological target: T3, Muscarinic acetylcholine receptor M4 (Homo sapiens, UniProt P08173); assay: Displacement of [3H]-NMS from human muscarinic M4 receptor expressed in CHO-K9 cells after 3 hrs by microbeta2 scintillation counting method; assay type: cell-based; how it was run: as §1
T3 sequence (P08173 whole entry): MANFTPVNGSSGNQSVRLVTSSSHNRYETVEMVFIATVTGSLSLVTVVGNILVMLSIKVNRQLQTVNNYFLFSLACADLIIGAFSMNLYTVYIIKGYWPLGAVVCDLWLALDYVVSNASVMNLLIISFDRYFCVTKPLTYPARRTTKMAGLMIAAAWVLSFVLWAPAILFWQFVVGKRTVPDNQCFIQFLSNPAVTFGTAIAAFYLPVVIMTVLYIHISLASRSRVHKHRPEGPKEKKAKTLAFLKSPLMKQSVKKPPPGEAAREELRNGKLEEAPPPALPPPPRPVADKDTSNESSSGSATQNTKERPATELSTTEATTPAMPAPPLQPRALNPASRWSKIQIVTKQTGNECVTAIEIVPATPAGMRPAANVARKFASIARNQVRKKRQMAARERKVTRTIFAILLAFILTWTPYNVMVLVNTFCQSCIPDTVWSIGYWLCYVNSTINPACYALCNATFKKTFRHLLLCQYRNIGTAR

[5] = biological target: T4, Muscarinic acetylcholine receptor M5 (Homo sapiens, UniProt P08912); assay: Displacement of [3H]-NMS from human muscarinic M5 receptor expressed in CHO-K9 cells after 3 hrs by microbeta2 scintillation counting method; assay type: cell-based; how it was run: as §1
T4 sequence (P08912 whole entry): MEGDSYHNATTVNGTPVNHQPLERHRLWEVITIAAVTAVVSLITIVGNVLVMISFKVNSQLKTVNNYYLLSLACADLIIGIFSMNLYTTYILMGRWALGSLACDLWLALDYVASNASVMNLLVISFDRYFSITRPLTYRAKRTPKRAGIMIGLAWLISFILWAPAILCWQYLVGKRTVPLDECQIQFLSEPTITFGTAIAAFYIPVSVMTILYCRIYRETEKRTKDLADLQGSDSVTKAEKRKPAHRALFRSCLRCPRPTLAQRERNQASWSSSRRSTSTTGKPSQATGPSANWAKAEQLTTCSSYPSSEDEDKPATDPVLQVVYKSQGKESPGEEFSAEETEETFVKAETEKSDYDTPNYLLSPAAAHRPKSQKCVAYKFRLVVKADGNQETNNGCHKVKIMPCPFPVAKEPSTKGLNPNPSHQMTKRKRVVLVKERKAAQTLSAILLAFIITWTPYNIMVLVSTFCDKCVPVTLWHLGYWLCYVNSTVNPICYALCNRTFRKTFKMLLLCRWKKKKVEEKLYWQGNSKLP

[6] = biological target: Muscarinic acetylcholine receptors; M1 & M2 (Homo sapiens) (UniProt P11229+P08172); assay: Selectivity ratio of Ki for human muscarinic M1 receptor expressed in CHO-K9 cells to Ki for human muscarinic M2 receptor expressed in CHO-K9 cells; assay type: cell-based
How it was run: (§2)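 Ratio of mean Ki values. Each Ki came from an individual [3H]NMS competition experiment at the given CHO-hMxR subtype, converting IC50 to Ki by Cheng-Prusoff before averaging.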

[7] = biological target: T5, Muscarinic acetylcholine receptors; M2 & M3 (Homo sapiens) (UniProt P20309+P08172); assay: Selectivity ratio of Ki for human muscarinic M3 receptor expressed in CHO-K9 cells to Ki for human muscarinic M2 receptor expressed in CHO-K9 cells; assay type: cell-based; how it was run: as §2
T5 sequence (P20309 whole entry, looked up, one chain of several): as the sequence (P20309 whole entry) above

[8] = biological target: Muscarinic acetylcholine receptor M2 and M4 (Homo sapiens) (UniProt P08173+P08172); assay: Selectivity ratio of Ki for human muscarinic M4 receptor expressed in CHO-K9 cells to Ki for human muscarinic M2 receptor expressed in CHO-K9 cells; assay type: cell-based; how it was run: as §2
[9] = biological target: T6, Muscarinic acetylcholine receptor M2 and M5 (Homo sapiens) (UniProt P08172+P08912); assay: Selectivity ratio of Ki for human muscarinic M5 receptor expressed in CHO-K9 cells to Ki for human muscarinic M2 receptor expressed in CHO-K9 cells; assay type: cell-based; how it was run: as §2
[10] = biological target: T7, Muscarinic acetylcholine receptor M2 (Homo sapiens) (UniProt P08172); assay: Antagonist activity at human muscarinic M2 receptor expressed in HEK293 cells co-expressing HA-Galphaq/i5 assessed as inhibition of carbachol-induced IP1 accumulation pre-incubated for 30 mins followed by carbachol addition and measured after 1 hr by HTRF assay; assay type: functional, cell-based
T7 sequence (whole entry): T2 sequence (P08172 whole entry)
How it was run: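 HEK-293 cells transiently cotransfected (receptor plus HA-tagged Gαqi5), detached after 1 day and seeded at 10,000 cells/well for 24 h at 37 °C. Duplicates.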

[11] = biological target: T5, Muscarinic acetylcholine receptors; M2 & M3 (Homo sapiens); assay: Selectivity ratio of Ki for human muscarinic M3 receptor expressed in stable CHO-K1 cells to Ki for human muscarinic M2 receptor expressed in stable CHO-K1 cells; assay type: cell-based
[12] = biological target: T6, Muscarinic acetylcholine receptor M2 and M5 (Homo sapiens); assay: Selectivity ratio of Ki for human muscarinic M5 receptor expressed in stable CHO-K1 cells to Ki for human muscarinic M2 receptor expressed in stable CHO-K1 cells; assay type: cell-based

Row | Compound | pKi [1] | pKi [2] | pKi [3] | pKi [4] | pKi [5] | Ratio Ki [6] | Ratio Ki [7] | Ratio Ki [8] | Ratio Ki [9] | inhibition [10] | Ratio Ki [11] | Ratio Ki [12]
1 | CC(=O)N[C@@H](CCCCN)C(=O)N[C@@H](Cc1ccc(O)cc1)C(=O)NCCCCC1CCN(CC(=O)N2c3ccccc3NC(=O)c3ccccc32)CC1 | 7.52 | 8.74 | 5.79 | 7.97 | 7.13 | 17 | 720 | 5.9 | 43 | – | – | –
2 | N=C(N)NCCC[C@H](N)C(=O)NCCCCC1CCN(CC(=O)N2c3ccccc3NC(=O)c3ccccc32)CC1 | 6.97 | 8.27 | 5.90 | 7.25 | 5.62 | 18 | 260 | 9.8 | 410 | – | – | –
3 | CC(=O)N[C@@H](Cc1ccc(O)cc1)C(=O)N[C@@H](C)C(=O)N[C@@H](CCCCN)C(=O)NCCN1CCN(CCCCC2CCN(CC(=O)N3c4ccccc4NC(=O)c4ccccc43)CC2)CC1 | 8.63 | 9.94 | 7.55 | 8.49 | 7.53 | 22 | 290 | 28 | 260 | – | – | –
4 | CC(=O)N[C@@H](C)C(=O)N[C@@H](C)C(=O)NCCN1CCN(CCCCC2CCN(CC(=O)N3c4ccccc4NC(=O)c4ccccc43)CC2)CC1 | 8.50 | 9.37 | 6.81 | 8.61 | 6.34 | 7.5 | 370 | 7.5 | 1100 | – | – | –
5 | CC(=O)N[C@@H](C)C(=O)N[C@@H](C)C(=O)NCCCCC1CCN(CC(=O)N2c3ccccc3NC(=O)c3ccccc32)CC1 | 6.52 | 7.64 | 5.86 | 7.10 | 5.87 | 14 | 59 | 3.7 | 62 | – | – | –
6 | CC(=O)N[C@@H](Cc1c[nH]c2ccccc12)C(=O)N[C@@H](C)C(=O)N[C@@H](Cc1ccc(O)cc1)C(=O)NCCN1CCN(CCCCC2CCN(CC(=O)N3c4ccccc4NC(=O)c4ccccc43)CC2)CC1 | 8.64 | 10.10 | 7.45 | 8.79 | 7.51 | 27 | 410 | 19 | 390 | – | – | –
7 | CC(=O)N[C@@H](CCCCN)C(=O)N[C@@H](C)C(=O)N[C@@H](Cc1ccc(O)cc1)C(=O)NCCCCC1CCN(CC(=O)N2c3ccccc3NC(=O)c3ccccc32)CC1 | 7.23 | 8.37 | 6.18 | 7.63 | 6.65 | 14 | 160 | 5.8 | 53 | – | – | –
8 | CN1[C@@H]2CC[C@H]1C[C@@H](OC(=O)C(CO)c1ccccc1)C2 (stereo not given in full) | – | – | – | – | – | – | – | – | – | Dose-dependent effect | – | –
9 | CC(=O)N[C@@H](Cc1c[nH]c2ccccc12)C(=O)N[C@@H](Cc1ccc(O)cc1)C(=O)NCCCCC1CCN(CC(=O)N2c3ccccc3NC(=O)c3ccccc32)CC1 | 6.81 | 7.48 | 5.80 | 7.03 | 7.23 | 5 | 46 | 2.8 | 1.8 | – | – | –
10 | CC(=O)N[C@@H](CCC(N)=O)C(=O)N[C@@H](CC(C)C)C(=O)NCCN1CCN(CCCCC2CCN(CC(=O)N3c4ccccc4NC(=O)c4ccccc43)CC2)CC1 | 8.62 | 9.62 | 7.21 | 8.92 | 6.53 | 9.6 | 270 | 5.4 | 1300 | – | – | –
11 | CC(=O)N[C@@H](CCC(N)=O)C(=O)N[C@@H](C)C(=O)N[C@@H](CC(C)C)C(=O)NCCN1CCN(CCCCC2CCN(CC(=O)N3c4ccccc4NC(=O)c4ccccc43)CC2)CC1 | 8.53 | 9.45 | 6.82 | 8.45 | 6.62 | 8.4 | 440 | 11 | 710 | – | – | –
12 | CC(=O)N[C@@H](CCC(N)=O)C(=O)N[C@@H](C)C(=O)N[C@@H](CC(C)C)C(=O)NCCCCC1CCN(CC(=O)N2c3ccccc3NC(=O)c3ccccc32)CC1 | 6.27 | 6.62 | < 5.00 | 6.38 | 5.92 | 2.2 | > 36 | 1.7 | 4.4 | – | – | –
13 | CCC(=O)NCCCCC1CCN(CC(=O)N2c3ccccc3NC(=O)c3ccccc32)CC1 | 7.07 | 7.10 | 5.27 | 6.68 | 5.15 | 1.1 | 69 | 2.7 | 98 | – | – | –
14 | CC(=O)N[C@@H](CCC(N)=O)C(=O)N[C@@H](CC(C)C)C(=O)NCCCCC1CCN(CC(=O)N2c3ccccc3NC(=O)c3ccccc32)CC1 | 5.98 | 6.51 | < 5.00 | 5.97 | 5.82 | 3.4 | > 27 | 3.6 | 4.9 | – | – | –
15 | CCCN(CCC)CC1CCCCN1CCNC(=O)N1c2ccccc2C(=O)Nc2cccnc21 (stereo not given) | – | – | – | – | – | – | – | – | – | – | 11 | 89
